From ChEMBL document CHEMBL1155847, “Novel indoline-based acyl-CoA:cholesterol acyltransferase inhibitor with antiperoxidative activity: improvement of physicochemical properties and biological activities by introduction of carboxylic acid” (J Med Chem, 2008)
In brackets after ≈: the same amount, converted by molar mass. Activity calls are given as the source filed them. The calls are words filed in the database; no cut-off is given here.

Key:
Brain = test: Antiperoxidative activity in Sprague-Dawley rat brain assessed as inhibition of malonaldehyde level; assay type: functional, tissue-based
In short: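 Cerebral cortex from male SD rats (6 weeks) homogenized in ice-cold 50 mM PBS pH 7.4, spun 1300g. Supernatant incubated 37 °C, 30 min with vehicle or compound. Stopped with 20% TCA; thiobarbituric acid reaction at 100 °C, 15 min; MDA read at 532 nm, less pre-assay MDA. Duplicate assay, n = 2.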

[1] = Distribution coefficient, log D at pH 7.0; assay type: physicochemical; conditions: octanol/water
In short: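 5 mg of compound in 5 mL octanol shaken 30 min at room temperature with 5 mL 1/15 M potassium phosphate buffer pH 7.0, then centrifuged. Both phases quantified by HPLC. log D taken as log of the octanol/buffer concentration ratio.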

[2] = Solubility in water at pH 7.0; assay type: physicochemical
In short: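 6 mg of compound shaken 30 min at room temperature in 3 mL 1/15 M potassium phosphate buffer pH 7.0, centrifuged and filtered (0.45 µm). Filtrate concentration by HPLC.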

[3] = molecular target: Phosphatidylcholine-sterol acyltransferase (Rattus norvegicus) (UniProt P18424); test: Inhibition of rat LCAT up to 10 uM
[4] = molecular target: T1, Sterol O-acyltransferase 1 (Homo sapiens, UniProt P35610); test: Inhibition of ACAT-mediated esterified cholesterol accumulation in human THP1 cells exposed to acetyl-LDL during differentiation assessed as effect on foam cell formation; assay type: cell-based, THP-1
T1 sequence (P35610 whole entry): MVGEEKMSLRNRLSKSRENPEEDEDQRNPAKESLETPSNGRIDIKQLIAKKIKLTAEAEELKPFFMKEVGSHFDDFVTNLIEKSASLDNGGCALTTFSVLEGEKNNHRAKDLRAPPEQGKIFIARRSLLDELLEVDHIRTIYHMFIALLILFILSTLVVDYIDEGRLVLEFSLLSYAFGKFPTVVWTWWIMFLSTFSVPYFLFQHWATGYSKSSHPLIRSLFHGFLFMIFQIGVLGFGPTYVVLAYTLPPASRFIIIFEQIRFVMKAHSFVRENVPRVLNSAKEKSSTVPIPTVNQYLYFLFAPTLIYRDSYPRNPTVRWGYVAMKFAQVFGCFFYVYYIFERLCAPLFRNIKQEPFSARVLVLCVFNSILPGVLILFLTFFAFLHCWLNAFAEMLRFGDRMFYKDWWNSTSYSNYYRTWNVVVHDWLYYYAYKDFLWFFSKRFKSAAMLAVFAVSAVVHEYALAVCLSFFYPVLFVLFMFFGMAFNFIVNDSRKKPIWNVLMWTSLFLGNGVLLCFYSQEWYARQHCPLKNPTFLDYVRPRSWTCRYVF

[5] = molecular target: T2, Acyl-CoA:cholesterol acyltransferase (Oryctolagus cuniculus, UniProt Q95214); test: Inhibition of normocholesterolemic rabbit liver ACAT
T2 sequence (Q95214 whole entry): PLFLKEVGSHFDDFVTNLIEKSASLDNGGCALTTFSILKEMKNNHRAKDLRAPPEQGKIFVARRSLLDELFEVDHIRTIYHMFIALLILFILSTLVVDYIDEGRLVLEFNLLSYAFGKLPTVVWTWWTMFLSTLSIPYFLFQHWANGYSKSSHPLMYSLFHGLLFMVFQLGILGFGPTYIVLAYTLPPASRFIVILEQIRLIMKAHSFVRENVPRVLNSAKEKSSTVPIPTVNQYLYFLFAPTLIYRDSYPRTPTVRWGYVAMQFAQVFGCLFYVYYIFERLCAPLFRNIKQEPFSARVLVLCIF
In short: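 Liver from normocholesterolemic male Japanese White rabbits homogenized in sucrose/phosphate/EDTA/dithioerythritol buffer pH 7.4. Microsomes collected by 12000g then 105000g spins. Then 30 nmol [1-¹⁴C]oleoyl-CoA added, 20 min at 37 °C. Cholesteryl ester extracted and separated by TLC.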

[6] = AUC in Sprague-Dawley rat at 10 mg/kg, po; assay type: ADME, organism-based; design: dose 10 mg/kg, route oral; conditions: plasma
In short: (§1)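 Male SD rats, 6-7 weeks, fasted overnight, n = 3; single oral 10 mg/kg dose suspended in 5% arabic gum. Jugular-vein heparinized blood at 0.5, 1, 3, 5, 8, 24 h; plasma free-form compound by HPLC. AUC taken over 24 h.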

Plasma = test: Inhibition of LDL oxidation in genetically hypercholesterolemic KHC rabbit plasma assessed as malonaldehyde level after 1 hr; assay type: functional, cell-free; conditions: Oryctolagus cuniculus
In short: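 LDL fraction isolated from plasma of male KHC rabbits and oxidized with CuSO₄ 5 µM at 37 °C for 1 h with vehicle or compound. Oxidation read as MDA. IC50 from duplicate tubes per concentration; n = 4.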

[7] = Inhibition of lipid peroxidation in genetically hypercholesterolemic KHC rabbit serum assessed as malonaldehyde level after 4 hrs; assay type: functional, cell-free; conditions: Oryctolagus cuniculus
In short: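 Heparinized ear-artery plasma from KHC rabbits (2.4-2.7 kg) incubated with CuSO₄ 2 mM at 37 °C for 4 h with vehicle or compound. Lipid peroxide measured as MDA by kit. IC50 from duplicate tubes; n = 2.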

[8] = molecular target: T2, Acyl-CoA:cholesterol acyltransferase; test: Inhibition of ACAT in hyperlipidemic white rabbit adrenal microsomes assessed as esterified cholesterol accumulation; design: species or system Adrenal gland
In short: (§2)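 Microsomes (12000g then 105000g spins at 4 °C, sucrose/phosphate/EDTA/dithioerythritol buffer pH 7.4) from hypercholesterolemic rabbit tissues, in 154 mM phosphate pH 7.4 with BSA. Compound preincubated 5 min at 37 °C, then 30 nmol [1-14C]oleoyl-CoA added. Reaction at 37 °C: adrenal 10 min, intestine 7.5 min, liver 20 min, macrophage 30 min. Labelled cholesteryl ester extracted and resolved by TLC. IC50 from duplicate tubes.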

[9] = molecular target: T2, Acyl-CoA:cholesterol acyltransferase; test: Inhibition of ACAT in hyperlipidemic white rabbit intestine microsomes assessed as esterified cholesterol accumulation; design: species or system Microsome; in short: as §2
Cavia porcellus = test: Adrenotoxicity in guinea pig at 100 mg/kg/day administered for 4 days; assay type: toxicity, organism-based; conditions: in vivo, 96 h
[10] = molecular target: T2, Acyl-CoA:cholesterol acyltransferase; test: Inhibition of ACAT in microsomes from hyperlipidemic white rabbit macrophages assessed as esterified cholesterol accumulation; in short: as §2
[11] = Cmax in Sprague-Dawley rat at 10 mg/kg, po; assay type: ADME, organism-based; design: dose 10 mg/kg, route oral; conditions: in vivo; in short: as §1
Oryctolagus cuniculus [12] = test: Hypolipidemic effect in high-cholesterol diet fed Japanese white rabbit assessed as LDL/VLDL cholesterol level at 1 mg/kg/day, po for 7 days; assay type: functional
In short: (§3)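 Male Japanese white rabbits (2.5-3.0 kg) fed 1% cholesterol diet for 7 days with once-daily oral dosing in 5% arabic gum, or vehicle (n = 5/group). Fasted overnight after the final dose; ear-artery blood. Serum total and HDL cholesterol by enzymatic kit.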

Canis familiaris [13] = test: Hypolipidemic effect in Western diet fed Beagle dog assessed as HDL:HDL cholesterol level at 3 mg/kg/day, po for 7 days; assay type: functional, Canis lupus familiaris
In short: (§4)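 Male beagles (8.8-12.0 kg) fed a Western diet (meat, eggs, butter) for 7 days with once-daily oral dosing in 5% arabic gum, or vehicle (n = 3/group). […] blood 24 h after the last dose. Serum total and HDL cholesterol measured enzymatically.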

[14] = Cmax in Japanese white rabbit at 10 mg/kg, po; assay type: ADME, organism-based, Oryctolagus cuniculus; design: dose 10 mg/kg, route oral; conditions: in vivo
In short: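 Oral 10 mg/kg in 5% arabic gum to male Japanese white rabbits (2.7-3.0 kg, n = 4). Ear-vein heparinized blood at 0.25, 0.5, 1, 2, 3, 5, 8, 24 h. Free-form concentration in plasma by HPLC.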

Canis familiaris [15] = test: Hypolipidemic effect in Western diet fed Beagle dog assessed as LDL/VLDL cholesterol level at 3 mg/kg/day, po for 7 days; assay type: functional, Canis lupus familiaris; in short: as §4
[16] = molecular target: T2, Acyl-CoA:cholesterol acyltransferase; test: Inhibition of ACAT in hyperlipidemic white rabbit liver microsomes assessed as esterified cholesterol accumulation; design: species or system Microsome; in short: as §2
Rattus norvegicus [17] = test: Hypolipidemic effect in high-cholesterol diet fed Wistar rat assessed as HDL cholesterol level at 3 mg/kg/day, po for 3 days; assay type: functional
In short: (§5)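 Male Wistar rats, 8-9 weeks, on a diet of 1% cholesterol, 0.5% cholic acid and 10% coconut oil for 3 days; dosed orally once daily in 5% arabic gum, or vehicle (n = 5/group). Fasted 5 h after the last dose; abdominal-aorta blood under pentobarbital. Serum total and HDL cholesterol measured enzymatically.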

Oryctolagus cuniculus [18] = test: Hypolipidemic effect in high-cholesterol diet fed Japanese white rabbit assessed as HDL cholesterol level at 1 mg/kg/day, po for 7 days; assay type: functional; in short: as §3
Syrian golden hamster [19] = test: Hypolipidemic effect in regular diet fed Syrian hamster assessed as LDL/VLDL cholesterol level at 3 mg/kg/day, po for 3 weeks; assay type: functional, Mesocricetus auratus
In short: (§6)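 Male Syrian hamsters, 9 weeks, regular diet for 3 weeks with once-daily oral dosing in 5% arabic gum, or vehicle (n = 5/group). Abdominal-aorta blood 24 h after the last dose, under pentobarbital. Serum total and HDL cholesterol by enzymatic kit.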

[20] = molecular target: T1, Sterol O-acyltransferase 1; test: Inhibition of ACAT-mediated esterified cholesterol accumulation in human THP1 cells exposed to acetyl-LDL after differentiation assessed as effect on foam cell formation; assay type: cell-based, THP-1
In short: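 THP-1 cells first differentiated 3 days in RPMI-1640/10% FBS with PMA 200 nM and 2-mercaptoethanol 50 µM. Then washed and cultured 2 days with 50 µM 2-mercaptoethanol, acetyl-LDL 400 µg/mL from KHC rabbit plasma, and compound. Lipids extracted with hexane/isopropanol; esterified cholesterol = total minus free cholesterol, enzymatic; protein by Lowry. Duplicate assay, n = 4.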

Syrian golden hamster [21] = test: Hypolipidemic effect in regular diet fed Syrian hamster assessed as HDL:HDL cholesterol level at 3 mg/kg/day, po for 3 weeks; assay type: functional, Mesocricetus auratus; in short: as §6
[22] = Cmax in Beagle dog at 10 mg/kg, po; assay type: ADME, organism-based, Canis lupus familiaris; design: dose 10 mg/kg, route oral; conditions: in vivo
In short: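 Male beagles (9.0-11.6 kg, n = 4) dosed orally at 10 mg/kg as a 5% arabic gum suspension. Heparinized jugular-vein blood at 0.25, 0.5, 1, 2, 3, 5, 8, 12 h. Plasma free-form drug measured by HPLC.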

Rattus norvegicus [23] = test: Hypolipidemic effect in high-cholesterol diet fed Wistar rat assessed as LDL/VLDL cholesterol level at 3 mg/kg/day, po for 3 days; assay type: functional; in short: as §5

Phosphatidylcholine-sterol acyltransferase (Rattus norvegicus), sequence (P18424 whole entry, looked up): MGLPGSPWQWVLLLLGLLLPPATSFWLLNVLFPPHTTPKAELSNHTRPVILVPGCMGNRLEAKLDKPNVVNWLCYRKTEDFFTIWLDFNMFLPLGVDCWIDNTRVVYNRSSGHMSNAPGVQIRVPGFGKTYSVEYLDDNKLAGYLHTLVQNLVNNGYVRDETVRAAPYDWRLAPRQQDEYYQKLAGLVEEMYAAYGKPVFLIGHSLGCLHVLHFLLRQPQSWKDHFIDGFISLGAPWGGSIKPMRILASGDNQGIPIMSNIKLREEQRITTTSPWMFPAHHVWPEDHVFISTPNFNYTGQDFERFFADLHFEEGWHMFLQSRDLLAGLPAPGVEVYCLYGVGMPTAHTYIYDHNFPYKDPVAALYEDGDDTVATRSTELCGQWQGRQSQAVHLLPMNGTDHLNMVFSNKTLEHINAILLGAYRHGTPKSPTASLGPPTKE

Structure (SMILES)	IC50 (Brain) [µM]	logD [1]	solubility [2] [µg/mL]	IC50 [4] [µM]	IC50 [5] [µM]	AUC [6] [ng·h/mL]	further results
CCCCCCCCN1CCc2c(C)c(CN)c(C)c(NC(=O)C(C)(C)C)c21	4.2						
CCCCCCCCN1CC(CCC(=O)O)c2c(C)cc(C)c(NC(=O)C(C)(C)C)c21.Cl (stereo unspecified)		3.5	355				
CCCCCCCCN1CCc2c(C)c(CC(=O)O)c(C)c(NC(=O)C(C)(C)C)c21							Activity [3]: inactive
CCCCCCCCN1CCc2c(C)c(Cc3nnn[nH]3)c(C)c(NC(=O)C(C)(C)C)c21	1.7	3.7	66 (≈ 150 µM)	> 10	> 10	6600	
Cc1cc(C)c(NC(=O)C(C)(C)C)c2c1CCN2CCCCCCCCCC(=O)O	48.3			> 10	5.5	100	
CCCCCCCCN1CCc2c(C)c(CC(=O)O)c(C)c(NC(=O)C(C)(C)C)c21.CCCCCCCCN1CCc2c(C)c(CC(=O)O)c(C)c(NC(=O)C(C)(C)C)c21.O=S(=O)(O)O [PACTIMIBE SULFATE]		2.9	1450				
CCCCCCCCN1CCc2c(C)cc(C)c(NC(=O)C(C)(C)CCC(=O)O)c21.Cl		3	401				
CCCCCCCCN1CC(CCC(=O)O)c2c(C)cc(C)c(NC(=O)C(C)(C)C)c21 (stereo unspecified)	4.2			3.6	5	1700	
Cc1cc(C)c(NC(=O)C(C)(C)C)c2c1CCN2CCCCCCCCCC(=O)O.Cl		2.8	732				
CCCCCCCCN1CCc2c(C)cc(C)c(NC(=O)C(C)(C)CCC(=O)O)c21	6.6			> 10	> 10	5000	
CC(C)(Sc1cc(C(C)(C)C)c(O)c(C(C)(C)C)c1)Sc1cc(C(C)(C)C)c(O)c(C(C)(C)C)c1 [PROBUCOL]							IC50 (Plasma): 132 µM; IC50 [7]: 21.6 µM
CCCCCCCCN1CCc2c(C)c(CN)c(C)c(NC(=O)C(C)(C)C)c21.Cl.Cl		2.3	857				
CC(C)c1cc(C(C)C)c(CC(=O)NS(=O)(=O)Oc2c(C(C)C)cccc2C(C)C)c(C(C)C)c1 [AVASIMIBE]				1.5	7.6		
CCCCCCCCN1CCc2c(C)c(CC(=O)O)c(C)c(NC(=O)C(C)(C)C)c21 [PACTIMIBE]	1.3			1.8	1.2	1500	IC50 [8]: 15.9 µM; IC50 [9]: 0.72 µM; Activity (Cavia porcellus): Non-toxic; IC50 (Plasma): 0.98 µM; IC50 [10]: 1.9 µM; Cmax [11]: 2.2 µM; Activity (Oryctolagus cuniculus [12]): 119.5 mg/dL; Activity (Canis familiaris [13]): 141.3 mg/dL; Cmax [14]: 7.2 µM; Activity (Canis familiaris [15]): 31.6 mg/dL; IC50 [16]: 0.69 µM; Activity (Rattus norvegicus [17]): 29.4 mg/dL; Activity (Oryctolagus cuniculus [18]): 15.4 mg/dL; Activity (Syrian golden hamster [19]): 70.3 mg/dL; IC50 [20]: 0.3 µM; Activity (Syrian golden hamster [21]): 58.3 mg/dL; IC50 [7]: 4.4 µM; Cmax [22]: 26.8 µM; Activity (Rattus norvegicus [23]): 9.7 mg/dL
CCCCCCCCN1CCc2c(C)cc(C)c(NC(=O)C(C)(C)C)c21	3.1					200	
CCCCCCCCN1CCc2c(C)cc(C)c(NC(=O)C(C)(C)C)c21.Cl		6.2	0.08				
